Read-outs that look alike come from different tables or passages of the source. Marks after values point to notes of the source that are not given here.
Columns and labels:
adrenergic α1A = adrenergic α1A (Homo sapiens, UniProt P35348); test: NIMH PDSP binding affinity, human cloned receptor
α1B = α1B (Homo sapiens, UniProt P35368); test: NIMH PDSP binding affinity, human cloned receptor
adrenergic α1D = adrenergic α1D (Homo sapiens, UniProt P25100); test: NIMH PDSP binding affinity, human cloned receptor
Chain of adrenergic α1D (P25100 whole entry): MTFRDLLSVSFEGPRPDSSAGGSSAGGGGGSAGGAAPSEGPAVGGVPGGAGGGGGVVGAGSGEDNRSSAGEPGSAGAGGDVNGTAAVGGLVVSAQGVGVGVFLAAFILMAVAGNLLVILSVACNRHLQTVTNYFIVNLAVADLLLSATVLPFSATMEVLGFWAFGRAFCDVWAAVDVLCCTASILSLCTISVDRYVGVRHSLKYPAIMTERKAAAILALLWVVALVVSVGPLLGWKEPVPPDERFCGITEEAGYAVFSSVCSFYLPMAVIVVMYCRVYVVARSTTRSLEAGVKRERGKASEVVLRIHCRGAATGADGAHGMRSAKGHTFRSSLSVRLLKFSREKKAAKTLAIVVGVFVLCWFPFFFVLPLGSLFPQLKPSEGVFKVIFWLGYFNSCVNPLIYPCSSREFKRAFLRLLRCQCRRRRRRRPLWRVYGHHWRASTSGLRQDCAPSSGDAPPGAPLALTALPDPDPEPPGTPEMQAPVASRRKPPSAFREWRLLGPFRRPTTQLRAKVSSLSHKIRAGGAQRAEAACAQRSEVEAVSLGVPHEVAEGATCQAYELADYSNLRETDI

D2 subtype = D2 subtype (Homo sapiens, UniProt P14416); test: NIMH PDSP binding affinity, human cloned receptor; conditions: read-out: Affinity, D2 subtype
Chain of D2 subtype (P14416 whole entry): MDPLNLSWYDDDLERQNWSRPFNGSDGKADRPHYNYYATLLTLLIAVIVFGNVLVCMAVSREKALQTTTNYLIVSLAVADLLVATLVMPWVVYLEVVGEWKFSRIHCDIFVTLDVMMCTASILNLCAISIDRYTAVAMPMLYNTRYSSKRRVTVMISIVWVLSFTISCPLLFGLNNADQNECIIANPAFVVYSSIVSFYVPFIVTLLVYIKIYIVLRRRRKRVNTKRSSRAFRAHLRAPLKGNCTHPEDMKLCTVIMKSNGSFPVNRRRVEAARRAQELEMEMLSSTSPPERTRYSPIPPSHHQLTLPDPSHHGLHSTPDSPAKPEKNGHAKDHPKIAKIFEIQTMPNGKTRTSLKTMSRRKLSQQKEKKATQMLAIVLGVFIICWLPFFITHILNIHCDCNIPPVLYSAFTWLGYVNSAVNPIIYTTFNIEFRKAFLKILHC

D1 = D1 (Homo sapiens, UniProt P21728); test: NIMH PDSP binding affinity, human cloned receptor; conditions: D1-like receptors
Chain of D1 (P21728 whole entry): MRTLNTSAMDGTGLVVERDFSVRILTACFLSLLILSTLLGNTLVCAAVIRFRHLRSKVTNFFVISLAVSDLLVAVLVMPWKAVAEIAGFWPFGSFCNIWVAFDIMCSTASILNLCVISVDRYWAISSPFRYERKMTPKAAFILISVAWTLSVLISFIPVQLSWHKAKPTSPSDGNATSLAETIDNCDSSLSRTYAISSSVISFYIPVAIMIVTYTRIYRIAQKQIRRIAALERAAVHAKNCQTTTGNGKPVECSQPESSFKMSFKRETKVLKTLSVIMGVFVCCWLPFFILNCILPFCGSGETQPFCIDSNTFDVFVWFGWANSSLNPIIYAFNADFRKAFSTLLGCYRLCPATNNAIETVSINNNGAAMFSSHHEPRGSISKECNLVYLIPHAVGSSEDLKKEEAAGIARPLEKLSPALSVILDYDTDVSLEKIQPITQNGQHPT

D5 = D5 (Homo sapiens, UniProt P21918); test: NIMH PDSP binding affinity, human cloned receptor; conditions: D1-like receptors
Chain of D5 (P21918 whole entry): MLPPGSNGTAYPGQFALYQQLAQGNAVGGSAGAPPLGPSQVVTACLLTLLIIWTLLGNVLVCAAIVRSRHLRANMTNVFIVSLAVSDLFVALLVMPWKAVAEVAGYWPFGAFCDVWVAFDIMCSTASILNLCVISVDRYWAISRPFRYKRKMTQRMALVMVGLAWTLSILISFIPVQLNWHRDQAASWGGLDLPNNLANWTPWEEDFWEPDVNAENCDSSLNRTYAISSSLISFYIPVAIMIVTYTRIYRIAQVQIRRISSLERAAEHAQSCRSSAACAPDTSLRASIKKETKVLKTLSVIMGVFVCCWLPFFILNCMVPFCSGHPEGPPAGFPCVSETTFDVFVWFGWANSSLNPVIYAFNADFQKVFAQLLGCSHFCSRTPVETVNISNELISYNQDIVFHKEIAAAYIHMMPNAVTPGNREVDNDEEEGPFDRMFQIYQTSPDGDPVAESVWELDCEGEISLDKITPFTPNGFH

[1] = target: multidrug resistance 1 protein (MDR1; P-glycoprotein) (Homo sapiens, UniProt P08183); test: Multidrug resistance; assay type: biochemical; conditions: read-out: IC50 as potential substrate of MDR1 (P-glycoprotein)
5-HT1A receptors [2] = target: T1, 5-HT1A receptors (Homo sapiens, UniProt P08908); test: In vitro autoradiography of 18F-Mefway, human postmortem hippocampus sections; assay type: binding
T1 sequence (P08908 1-422): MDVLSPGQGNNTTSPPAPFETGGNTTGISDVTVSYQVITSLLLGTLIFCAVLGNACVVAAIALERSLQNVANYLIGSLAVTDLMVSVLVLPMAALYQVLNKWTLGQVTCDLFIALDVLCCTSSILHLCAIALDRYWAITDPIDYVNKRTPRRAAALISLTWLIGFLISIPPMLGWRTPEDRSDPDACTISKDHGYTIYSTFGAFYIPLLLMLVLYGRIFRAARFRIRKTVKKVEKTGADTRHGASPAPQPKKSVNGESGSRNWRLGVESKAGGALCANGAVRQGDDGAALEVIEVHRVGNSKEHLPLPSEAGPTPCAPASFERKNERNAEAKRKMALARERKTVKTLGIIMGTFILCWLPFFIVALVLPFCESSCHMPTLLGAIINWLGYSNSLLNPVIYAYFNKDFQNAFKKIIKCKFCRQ
How it was run: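 Dog tissue: unfixed beagle brain (4.5–15.4 yr), stored at −80 °C, cut as 10 µm hemi-coronal slices with hippocampus and cortex. Human tissue: postmortem hippocampus (PMI 3.8–5.8 h), cut at 7 µm. Slices preincubated in 50 mM Tris-HCl pH 7.4 for 10 min at room temperature, then incubated with 37–185 kBq/mL tracer at 37 °C for 1 h. […] Two 1-min ice-cold buffer washes, then 24 h phosphor-screen exposure. Binding read as DLU/mm².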

Sprague-Dawley rats = test: Expanded acute toxicity study; assay type: in vivo, rat; conditions: for Maximum tolerated dose (MTD) / No observed adverse effect level (NOAEL): intravenous, Days 1, 3 and 6, male and female rats
How it was run: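 Sprague-Dawley rats, 40 males and 40 females, 8–9 weeks old (males 243–283 g, females 175–202 g), plus a vehicle control group. Dosed i.v. at 4, 20 or 40 μg/kg/day (27.8, 139, 278 μg/m²/day). Monitored clinical signs (motor and behavioural), body weight, food intake, ophthalmology, haematology, serum chemistry and urinalysis. Histopathology on Days 7 and 20 after euthanasia.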

[3] = target: serotonin 5-HT1A receptors; conditions: rat brain homogenates labeled with 3H-WAY 100635; ref Saigal et al., 2013; cited from earlier work
5-HT1A receptors [4] = target: T2, 5-HT1A receptors (Mus musculus, UniProt Q64264); conditions: cited from earlier work; for Brain Uptake: initial, 1–2 min post-injection
T2 sequence (Q64264 1-421): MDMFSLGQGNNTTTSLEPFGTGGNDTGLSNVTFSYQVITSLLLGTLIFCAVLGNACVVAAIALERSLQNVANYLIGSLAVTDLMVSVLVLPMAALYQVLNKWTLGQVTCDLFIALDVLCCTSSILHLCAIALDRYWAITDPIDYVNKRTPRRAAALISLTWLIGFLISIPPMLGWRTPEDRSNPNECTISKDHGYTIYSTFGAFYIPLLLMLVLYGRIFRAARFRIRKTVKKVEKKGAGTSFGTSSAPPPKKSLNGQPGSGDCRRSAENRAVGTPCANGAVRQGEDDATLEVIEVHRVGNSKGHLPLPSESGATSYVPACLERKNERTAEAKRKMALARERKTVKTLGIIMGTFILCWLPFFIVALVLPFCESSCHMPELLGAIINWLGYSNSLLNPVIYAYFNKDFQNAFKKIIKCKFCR

5-HT1A receptors [5] = target: T3, 5-HT1A receptors (Rattus norvegicus, UniProt P19327); conditions: 90 mins post-injection, cited from earlier work
T3 sequence (P19327 1-422): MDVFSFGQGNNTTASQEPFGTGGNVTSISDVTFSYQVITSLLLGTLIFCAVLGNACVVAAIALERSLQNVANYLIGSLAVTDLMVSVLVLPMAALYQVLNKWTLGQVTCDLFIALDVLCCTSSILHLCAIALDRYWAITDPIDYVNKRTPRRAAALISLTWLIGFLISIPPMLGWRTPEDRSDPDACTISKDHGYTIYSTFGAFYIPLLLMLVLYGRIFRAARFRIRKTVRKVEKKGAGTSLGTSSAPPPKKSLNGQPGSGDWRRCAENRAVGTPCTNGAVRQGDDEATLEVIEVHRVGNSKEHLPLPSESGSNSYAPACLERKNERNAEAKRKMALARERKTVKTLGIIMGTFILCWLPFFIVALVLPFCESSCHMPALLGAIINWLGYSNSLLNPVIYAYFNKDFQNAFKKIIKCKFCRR

5-HT1A receptors [6] = conditions: cited from earlier work
[7] = human plasma; ref Hillmer et al., 2014; cited from earlier work
[8] = rhesus monkey; ref Wooten et al., 2013; cited from earlier work
[9] = [5-HT1A affinity/other receptor affinity]×100, 5-HT1A 0.6 or 2.2 nM for WAY-100635, 0.9 nM for Mefway
[10] = ref Saigal et al., 2013, listed as 18F-Mefway

Chain of adrenergic α1A (P35348 whole entry): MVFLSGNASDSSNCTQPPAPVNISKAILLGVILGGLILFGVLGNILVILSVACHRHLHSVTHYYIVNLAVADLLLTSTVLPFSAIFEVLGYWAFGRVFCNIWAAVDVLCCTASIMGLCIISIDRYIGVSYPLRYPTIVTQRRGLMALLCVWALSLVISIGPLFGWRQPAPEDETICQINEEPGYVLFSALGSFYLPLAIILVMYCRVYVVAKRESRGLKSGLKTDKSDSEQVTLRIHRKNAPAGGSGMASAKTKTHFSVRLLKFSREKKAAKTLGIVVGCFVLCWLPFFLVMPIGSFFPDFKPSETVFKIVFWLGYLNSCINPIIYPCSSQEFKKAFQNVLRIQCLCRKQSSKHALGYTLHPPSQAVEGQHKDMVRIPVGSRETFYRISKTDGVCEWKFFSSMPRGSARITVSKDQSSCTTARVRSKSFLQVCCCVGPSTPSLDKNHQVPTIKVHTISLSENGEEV
Chain of α1B (P35368 whole entry): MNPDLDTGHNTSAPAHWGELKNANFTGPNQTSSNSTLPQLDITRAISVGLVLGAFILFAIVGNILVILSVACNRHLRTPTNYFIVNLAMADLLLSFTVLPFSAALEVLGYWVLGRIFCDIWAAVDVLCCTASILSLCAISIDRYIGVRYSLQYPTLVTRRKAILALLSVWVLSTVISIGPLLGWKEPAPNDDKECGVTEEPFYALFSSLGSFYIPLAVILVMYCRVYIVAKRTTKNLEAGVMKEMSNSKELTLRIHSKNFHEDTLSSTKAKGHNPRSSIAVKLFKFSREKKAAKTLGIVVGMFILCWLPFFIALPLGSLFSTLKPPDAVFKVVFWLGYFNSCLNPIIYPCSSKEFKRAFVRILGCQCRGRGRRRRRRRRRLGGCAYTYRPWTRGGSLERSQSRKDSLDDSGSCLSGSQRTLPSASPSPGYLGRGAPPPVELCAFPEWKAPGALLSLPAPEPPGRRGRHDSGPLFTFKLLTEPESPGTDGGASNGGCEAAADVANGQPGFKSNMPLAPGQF

For `COc1ccccc1N1CCN(CCN(C(=O)C2CCC(CF)CC2)c2ccccn2)CC1` (stereo not shown) [Mefway], the “% human 5HT1A Selectivity, α1A” value (adrenergic α1A; [9]) was 1.29%, the Ki (adrenergic α1A; read-out: Binding affinity, Ki, α1A, human cloned receptor, PDSP) was 70 nM and the “% human 5HT1A Selectivity, α1B” value (α1B; [9]) was 0.18%. For the same molecule, the Ki (α1B; read-out: Binding affinity, Ki, α1B, human cloned receptor, PDSP) was 505 nM, the “% human 5HT1A Selectivity, α1D” value (adrenergic α1D; [9]) was 1.58% and the Ki (adrenergic α1D; read-out: Binding affinity, Ki, α1D, human cloned receptor, PDSP) was 57 nM. For the same molecule, the Ki (D2 subtype) was 188 nM, the “Affinity, D1 subtype” value (D1) was “very poor affinities” and the “Affinity, D5 subtype” value (D5) was “very poor affinities”. For the same molecule, the IC50 [1] was over 30000 nM, the “Ratio of hippocampus versus white matter, autoradiography” value (5-HT1A receptors [2]; human hippocampus sections) was 13 and the “Binding displaced in hippocampus and cortex” value (5-HT1A receptors [2]; in the presence of 10 μM of WAY-100635, human (all the species)) was over 95%. The Morbidity or mortality (Sprague-Dawley rats; 4, 20 and 40 μg/kg/day i.v.) was “no morbidity or mortality”, the Tolerability (Sprague-Dawley rats; 4, 20 and 40 μg/kg/day i.v. on Days 1, 3 and 6) was “well tolerated” and the “Maximum tolerated dose (MTD)” value (Sprague-Dawley rats) was over 278 μg/m^2/day. The “No observed adverse effect level (NOAEL)” value (Sprague-Dawley rats) was over 278 μg/m^2/day, the “Maximum tolerated dose (MTD)” value (Sprague-Dawley rats; maximum dose level tested) was “exceed 40 μg/kg/day” and the “No observed adverse effect level (NOAEL)” value (Sprague-Dawley rats; maximum dose level tested) was “exceed 40 μg/kg/day”. For the same molecule, the “Binding affinity, Ki, 5-HT1A, rat brain homogenates” value [3] was “subnanomolar affinity”, the “HP/CB PET ratio” value (5-HT1A receptors [4]; 90 mins post-injection, may be underestimated, ref Saigal et al., 2013) was 3 ^g and the “Brain Uptake” value (5-HT1A receptors [4]; [10]) was 5 %ID/cc. The “Brain Uptake” value (5-HT1A receptors [4]; ref Saigal et al., 2013) was 5 ^g %ID/cc, the “HP/CB PET ratio” value (5-HT1A receptors [5]; [10]) was 10 and the “HP/CB PET ratio” value (5-HT1A receptors [5]; ref Saigal et al., 2013) was 10 ^g. The “Raphe ratio with respect to cerebellum” value (5-HT1A receptors [6]; monkey, higher resolution P4 scanner, ref Wooten et al., 2011b) was “greater than 3”, the “HP/CB PET ratio” value (5-HT1A receptors [6]; monkey, 90 mins post-injection, ref Saigal et al., 2006, Wooten et al., 2011b) was 10 ^f and the “Raphe BPND” value (5-HT1A receptors [6]; monkey, ref Wooten et al., 2011b) was “greater than 3”. The “Raphe ratio with respect to cerebellum” value (5-HT1A receptors [6]; monkeys, EXACT HR+ PET scanner, ref Saigal et al., 2006) was “approximately 2”, the “Raphe to cerebellum ratio” value (5-HT1A receptors [6]; monkeys, scanner not stated (abstract)) was “approximately 3” and the “Free Fraction in plasma” value [7] was 5% ^j. The “Free Fraction in plasma” value [8] was 15% ^j.
